The nature of data set [1]: Selectivity index, ratio of IC50 for HEK293 cells to IC50 for chloroquine-sensitive Plasmodium falciparum 3D7. To be noted: human; read-out: Ratio IC50. In kind it is toxicity.
Data set [2] is described as follows: Selectivity index, ratio of IC50 for HEK293 cells to IC50 for chloroquine-resistant Plasmodium falciparum Dd2. The format is toxicity. To be noted: human; read-out: Ratio IC50.
Data set [3] relates to Plasmodium falciparum. In words: Antimalarial activity against chloroquine-sensitive Plasmodium falciparum 3D7 at 10 uM after 72 hrs by DAPI staining based fluorescence assay. The format is functional, organism-based.
Data set [4] deals with Plasmodium falciparum. The data set is described as follows: Antimalarial activity against chloroquine-resistant Plasmodium falciparum Dd2 at 10 uM after 72 hrs by DAPI staining based fluorescence assay. In kind it is functional, organism-based.
Data set [5] concerns Plasmodium falciparum. The data set is described as follows: Antimalarial activity against chloroquine-resistant Plasmodium falciparum Dd2 after 72 hrs by DAPI staining based fluorescence assay. To be noted: Dd2, 72 h. The format is functional, organism-based.
The test system of data set [6] is Plasmodium falciparum. In words: Antimalarial activity against chloroquine-sensitive Plasmodium falciparum 3D7 after 72 hrs by DAPI staining based fluorescence assay. In kind it is functional, organism-based. Particulars: 3D7, 72 h.
The nature of data set [7]: Cytotoxicity against HEK293 cells assessed as inhibition of cell growth at 80 uM after 72 hrs by alamar blue assay relative to control. The format is cell-based. To be noted: human, read-out: GI. The gist of the method: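 HEK293 human embryonic kidney cells; the reported value is the average percent inhibition measured at 80 μM.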
For orientation: Resazurin is reduced to fluorescent resorufin, in cell work by metabolically active cells.

The next data set deals with HEK293. The data set is described as follows: Cytotoxicity against HEK293 cells assessed as inhibition of cell growth at 10 uM after 72 hrs by alamar blue assay. The format is cell-based. To be noted: human, hek293, 72 h.

pIC50: −log10 of the molar value. The source made the active and inactive calls. No cut-off for these calls is given here.

Five molecules from ChEMBL document CHEMBL4251685, “Microthecaline A, a Quinoline Serrulatane Alkaloid from the Roots of the Australian Desert Plant Eremophila microtheca” (J Nat Prod, 2018) can be followed below.

On to `COc1ccc(C[C@H](N)C(=O)N[C@H]2[C@@H](O)[C@H](n3cnc4c(N(C)C)ncnc43)O[C@@H]2CO)cc1` [PUROMYCIN], for which the selectivity ratio in data set [1] came to 9; in data set [2], 10.5.

On to `COc1cc(C)c2ncc(CCC=C(C)C)c3c2c1[C@H](C)CC3`, for which the result in the data set on Plasmodium falciparum [3] and in the data set on Plasmodium falciparum [4] was inactive.

One may read the pIC50 as the IC50 on a negative log10 scale, so that one unit is a factor of ten. Read a low pIC50 as a high IC50. For `C[C@H]1[C@H](OC(=O)CCC(=O)O)O[C@@H]2O[C@@]3(C)CC[C@H]4[C@H](C)CC[C@@H]1[C@@]24OO3` [ARTESUNATE], the pIC50 in the data set with Plasmodium falciparum [5] is 9.00. Moreover, the selectivity ratio was 11600 in data set [1] and 10000 in data set [2].

For the molecule `CC(C)=CCCc1cnc2c(C)cc(O)c3c2c1CC[C@H]3C`, the figures for the pIC50 with Plasmodium falciparum [6] and in the data set on Plasmodium falciparum [5] were 5.11 and 4.76, respectively. Besides, the inhibition at 72 h, 80 µM in data set [7] turned out to be 62%. Further, the selectivity ratio was determined as 5.2 in data set [1] and 2.3 in data set [2].

With `CCN(CC)CCCC(C)Nc1ccnc2cc(Cl)ccc12` (stereo not drawn) [CHLOROQUINE], the “growth inhibition (GI)” value in the data set on HEK293 is given as “Not Active”.
